Among the data in ChEMBL document CHEMBL1133666, “Esterase-sensitive nitric oxide donors of the diazeniumdiolate family: in vitro antileukemic activity” (J Med Chem, 2000) are IC50, inhibition and Apoptosis induction values, retold here.

In general, IC50 refers to the point on the concentration scale where inhibition reaches its midpoint. A low value points to greater potency. A word on the inhibition: it is the relative decrease from the control value, in per cent. Low values mean little suppression, high ones strong suppression.

A value given as a limit tells only on which side of the number the result lay.

The test system of experiment [1] is HL-60. In words: Inhibitory activity towards HL-60 cells at 72 hours. It is filed as functional, cell-based. The note with it: Homo sapiens, HL-60, 72 h. In outline:
(§1)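 Leukemia cells seeded at 150 000 cells/mL in RPMI-1640 with 10% FBS, 37 °C, 5% CO₂, 1 mL per well. NO donors added at culture initiation. Cells harvested at 72 h and washed twice in PBS. Viable cells counted by Trypan blue exclusion. IC50 calculated from the concentration–growth curve. Means ± SEM of at least three separate experiments.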

The subject of experiment [2] is HL-60. Briefly: Inhibitory activity towards HL-60 cells at concentration of 100 uM. The class given is functional. The note with it: Homo sapiens. In short, it runs like this:
as §1

Experiment [3] concerns U-937. In words: Inhibitory activity towards U937 cells at concentration of 100 uM. The class given is functional. The following applies: Homo sapiens. In outline: as §1
For experiment [4], the system named is HL-60. In words: Within 24 hr at initial concentrations of 50 uM, apoptosis induction was evaluated in HL-60 cells. The class given is functional. In outline:
(§2)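 Cells grown at 150 000 cells/mL in RPMI-1640 with 10% FBS, 37 °C, 5% CO₂, with compound added at culture start and read at 24 h. Cells washed in PBS and lysed in 0.2% NP40/5% BSA in PBS with propidium iodide and RNase A. Flow cytometry scored the low-DNA-content (apoptotic) fraction as percent of cells. Means ± SEM of ≥3 experiments.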

Experiment [5] concerns U-937. Briefly: Inhibitory activity towards U937 cells at 72 hours. The class given is functional, cell-based. The note with it: Homo sapiens, U-937, 72 h. In outline:
as §1

For experiment [6], the system named is U-937. In words: Within 24 hr at initial concentrations of 50 uM, apoptosis induction was evaluated in U937 cells. The class given is functional. In short, it runs like this:
as §2

`[O-]/[N+](=N\O)N1CCCC1` returned a half-inhibitory concentration (IC50) in experiment [1] of over 600 µM.

As for `CCN(CC)/[N+]([O-])=N/O`, the IC50 in experiment [1] was over 600 µM.

`CCN(CC)/[N+]([O-])=N/OCCSC(C)=O`: the values for the inhibition at 100 µM in experiment [2] and in experiment [3] were 90% and 48%, respectively.

`CC(=O)OCO/N=[N+](\[O-])N1CCCC1`: the IC50 in experiment [1] came out at 6.4 µM; in experiment [5] it was 53 µM. Also, the Apoptosis induction in experiment [4] came to 57%; in experiment [6], 40%.

Regarding `CCN(CC)/[N+]([O-])=N/OCOC(C)=O`, the results for the IC50 in experiment [1] and in experiment [5] were 8.3 µM and 53 µM, respectively. The Apoptosis induction in experiment [4] is given as 50%; in experiment [6], 35%.
